Data as given in ChEMBL document CHEMBL4837191, “Prenylated Coumaric Acids from Artemisia scoparia Beneficially Modulate Adipogenesis” (J Nat Prod, 2021).
Activity calls are given as the source filed them. No cut-off for these calls is given here.

Key:
Type in all cases: functional, cell-based
3T3-L1 [1] = experiment: Inhibition of TNF-alpha induced lipolysis in mouse 3T3-L1 adipocytes assessed as reduction in glycerol release at 2.5 to 25 uM measured after 4 hrs by glycerol reagent based assay; settings: dose 2.5-25 µM
Procedure, shortened: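 Mature 3T3-L1 adipocytes (full MDI: 0.5 mM IBMX, 1 µM DEX, 1.72 µM insulin), refed day 6, then compound (2.5, 10, 25 µM) or DMSO for 3 days. Overnight 0.75 nM TNFα (or BSA/PBS vehicle), then 4 h in low-glucose DMEM + 2% BSA with TNFα. Medium glycerol by Free Glycerol Reagent, normalized to BCA lysate protein.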

3T3-L1 [2] = experiment: Induction of adipogenic differentiation in mouse 3T3-L1 cells assessed as increase in PPARgamma mRNA expression by RT-PCR analysis; settings: dose 2.5-25 µM
Procedure, shortened: (§1)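 3T3-L1 preadipocytes induced 2 days post-confluence with half-strength MDI (IBMX, DEX, insulin in high-glucose DMEM + 10% FBS); compound (2.5, 10, 25 µM, DMSO 1,000× stocks) added at induction and at day-3 feeding (DMEM + 10% FBS, 0.43 µM insulin). RNA harvested 4 days post-MDI; reverse-transcription qPCR, normalized to Nono; compared with DMSO controls.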

3T3-L1 [3] = experiment: Induction of adipogenic differentiation in mouse 3T3-L1 cells assessed as increase in FABP4 mRNA expression by RT-PCR analysis; settings: dose 2.5-25 µM; procedure, shortened: as §1
3T3-L1 [4] = experiment: Induction of adipogenic differentiation in mouse 3T3-L1 cells assessed as increase in AdipoQ mRNA expression by RT-PCR analysis; settings: dose 2.5-25 µM; procedure, shortened: as §1
3T3-L1 [5] = experiment: Induction of adipogenic differentiation in mouse 3T3-L1 cells at 2.5 to 25 uM measured after 4 days by Oil Red O staining; settings: dose 2.5-25 µM, time 4.0 day

Compound	inhibition (3T3-L1 [1])	Activity (3T3-L1 [2])	Activity (3T3-L1 [3])	Activity (3T3-L1 [4])	Activity (3T3-L1 [5])
CC(=O)OC/C(C)=C\Cc1cc(/C=C/C(=O)O)cc(C/C=C(/C)CO)c1O	Active	Active	Active	Active	Active
CC(=O)OC/C(C)=C\Cc1cc(/C=C\C(=O)O)cc(C/C=C(/C)CO)c1O	Active	Active	Active	Active	Active
CC(C)=CCc1cc(/C=C/C(=O)O)cc(C/C=C(/C)CO)c1O	inactive	–	–	–	Active
CC(C)=CCc1cc(/C=C/C(=O)O)cc(C/C=C(\C)CO)c1O	inactive	Active	Active	Active	Active
